# GPR7 antag = blocks human GPR7 receptor signaling | AID 1861 | inhibition, % at 4.4 µM | hit rate 1.1% among 290,000 | GPR7-expressing cells, fluorescence antagonist assay | P48145; in the data active = inhibition above about 16%, passing the limit was not always enough;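 also: cells stimulated with the agonist NPW; 0% = agonist with vehicle and 100% = vehicle without agonist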
# Target sequence (P48145 whole entry, looked up): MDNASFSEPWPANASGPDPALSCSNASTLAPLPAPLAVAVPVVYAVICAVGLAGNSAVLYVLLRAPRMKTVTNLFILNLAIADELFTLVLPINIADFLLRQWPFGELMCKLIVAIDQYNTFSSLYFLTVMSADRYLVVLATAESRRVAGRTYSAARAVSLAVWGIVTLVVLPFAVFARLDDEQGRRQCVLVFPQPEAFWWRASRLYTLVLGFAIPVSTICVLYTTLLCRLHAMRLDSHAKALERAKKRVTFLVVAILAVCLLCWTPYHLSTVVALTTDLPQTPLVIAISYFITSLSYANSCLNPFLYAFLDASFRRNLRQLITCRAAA
# LANA-H2A inh = blocks KSHV LANA binding to histone H2A/H2B. cell-free LANA-H2A/H2B peptide, fluorescence polarization. inhibition, % (concentration not given with the values). hit rate 0.6% among 320,000; in the data active = inhibition mostly above about 10%, no sharp cut-off; inactive = mostly below about 6.7%
# TAAR1 antag = antagonists of human TAAR1. inhibition, % at 3 µM. CHO RD-HGA16 TAAR1, Fluo-8 calcium fluorescence, antagonist. Q96RJ0. hit rate 1.5% among 360,000. AID 624466;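 active = inhibition above a per-plate cutoff, the mean inhibition of test compounds on that plate plus 3 SD, cut at about 49% in these data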;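 also: 0% = DMSO plus EC80 beta-PEA response and 100% = DMSO alone without agonist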
# Target sequence (Q96RJ0 whole entry, looked up): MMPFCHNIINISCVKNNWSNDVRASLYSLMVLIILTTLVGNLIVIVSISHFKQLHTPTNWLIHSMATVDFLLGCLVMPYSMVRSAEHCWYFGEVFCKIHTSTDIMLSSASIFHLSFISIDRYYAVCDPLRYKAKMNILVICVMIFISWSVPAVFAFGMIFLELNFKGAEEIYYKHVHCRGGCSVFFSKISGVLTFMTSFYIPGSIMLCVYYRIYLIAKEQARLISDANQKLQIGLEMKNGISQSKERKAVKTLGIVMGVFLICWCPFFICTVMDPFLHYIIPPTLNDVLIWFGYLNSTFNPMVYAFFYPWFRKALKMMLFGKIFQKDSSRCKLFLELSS
#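 Test system: RD-HGA16 CHO cells with stable hTAAR1 and Gα16 / Probe or stimulus: EC80 β-phenethylamine stimulus / Times: seeding 17-24 h prior, 75-min 37 °C, 30-min RT dye loading / Detection: Fluo-8 calcium-sensitive fluorescence / Read-out basis: % inhibition scaled between DMSO and EC80 PEA controls / Repeats: singlicate, one well per test compound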
# TAAR1 ag = human TAAR1 agonism; hit rate 0.99% among 360,000; CHO RD-HGA16 TAAR1, Fluo-8 calcium fluorescence; vehicle wells 0%, saturating PEA agonist 100%; activation, % at 3 µM;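 active = activation above the mean activation of all test compounds in the run plus 3 SD, cut at about 38% in these data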
#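 Assay system – CHO-derived RD-HGA16 cells with stable Gα16 and human TAAR1 · Compound dosing – one-point dosing at 3 µM (nominal) · Incubation – 17-24 h seeding, 75 min 37 °C dye, 30 min RT · Measured by – kinetic Fluo-8 calcium fluorescence · Control set – DMSO vehicle as 0%, PEA at EC100 as 100% · Repeats – single well for each compound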
# TRPML3 ag = agonists of human TRPML3 channel; hit rate 0.29% among 220,000; activation, % at 3 µM; HEK293 TRPML3-YFP, Fluo-8 calcium fluorescence; 100% = the carbachol control signal; Q8TDD5;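 active = activation above its plate's cutoff, the mean activation of the plate's test wells plus 3 SD, cut at about 12% in these data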;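 also: 0% = DMSO only wells and 100% = carbachol wells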
#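 Material: HEK293 cells stably carrying human TRPML3-YFP; compound dosing: single dose, 3 µM final nominal compound, 0.3% DMSO final; incubation: 1-h 37 °C dye load, 5-s basal, 120-s post-compound reads; technique: Fluo-8 intracellular calcium fluorescence, excitation 470-495 nm, emission 515-575 nm; read-out basis: percent activation from peak-to-basal fluorescence ratio, scaled between DMSO and carbachol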
# zfTRPN1 agonist = activates the zebrafish TRPN1 channel. HEK293 zebrafish TRPN1-YFP, Fluo-8 calcium fluorescence; 100% = response to 87 µM carbachol. AID 1424. hit rate 0.18% among 220,000. activation, % at 3 µM;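 active = activation above its plate's cutoff, the mean activation of test wells on that plate plus 3 SD, cut at about 19% in these data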;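 also: 0% = DMSO alone and 100% = 87 µM carbachol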
#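 Assay system: Zebrafish TRPN1-YFP in HEK293 cells | Incubation: Dye loading 1 h at 37 °C, then 30 min room temperature | Measured by: Kinetic Fluo-8 fluorescence, ex 470-495, em 515-575 nm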
# TAAR1 nonsel count = counter-screen for TAAR1 antagonists: nonselective antagonists. counterscreen cell line, calcium fluorescence, antagonist mode. inhibition, % at 3 µM. shares compounds with TAAR1 antag. hit rate 77% among 2,400; in the data active = inhibition above about 22%;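 also: CHO-Ga16 host cells stimulated with ATP at an EC80 level; 0% = agonist EC80 plus vehicle and 100% = vehicle without agonist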
# TAAR1 ant conf = confirmation of human TAAR1 antagonists; hit rate 40% among 2,400; TAAR1-expressing cells, fluorescence antagonist read-out; shares compounds with TAAR1 antag; inhibition, % at 3 µM; in the data active = inhibition above about 49%;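 also: CHO-Ga16 host cells challenged with agonist PEA near its EC80; 0% = agonist at EC80 plus vehicle and 100% = vehicle with no agonist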
# Ga16 ag counter-1 = counter-screen for TAAR1 antagonists: nonselective Ga16 agonists; shares compounds with TAAR1 antag; Ga16-expressing cells, calcium fluorescence, agonist counterscreen; activation, % at 3 µM; hit rate 18% among 2,400; in the data active = activation above about 12%;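 also: 0% = vehicle wells and 100% = saturating stimulus response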
# TAAR1 ag count = activates human TAAR1 in antagonist counter-screen; hit rate 2% among 2,400; activation, % at 3 µM; hTAAR1 cell line, fluorescence activation, agonist mode; AID 651955; shares compounds with TAAR1 antag; in the data active = activation above about 37%;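 also: CHO cells stably expressing TAAR1 with calcium dye readout; 0% = DMSO vehicle and 100% = full agonist response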
# TAAR1 ag conf = confirmation of human TAAR1 agonists; AID 651783; shares compounds with TAAR1 ag; hit rate 82% among 2,400; CHO RD-HGA16 TAAR1, Fluo-8 calcium fluorescence; scaled: DMSO 0%, maximal phenethylamine 100%; activation, % at 3 µM;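 active = activation above a cutoff set at the run's mean compound activation plus 3 SD, cut at about 39% in these data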
# Ga16 ag counter-2 = counter-screen for TAAR1 agonists: nonselective agonists in parental cells | hit rate 50% among 2,400 | CHO-Ga16 parental, Fluo-8 calcium fluorescence; normalized to maximal ATP response, DMSO zero | AID 651787 | shares compounds with TAAR1 ag | activation, % at 3 µM;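 active = activation above the run cutoff, the mean activation over all tested wells plus 3 SD, cut at about 12% in these data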;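 also: 0% = DMSO wells and 100% = maximal ATP response on the peak over basal ratio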
# TAAR1 desens = counter-screen for human TAAR1 agonists: agonists that desensitize TAAR1; inhibition, % at 3 µM; hit rate 46% among 2,400; CHO RD-HGA16 hTAAR1, Fluo-8 calcium, beta-PEA response inhibition; AID 651951; shares compounds with TAAR1 ag;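 active = inhibition above the run cutoff, the mean inhibition of all test compounds plus 3 SD, cut at about 49% in these data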;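 also: beta-PEA stimulus applied at its EC80; loss of beta-PEA calcium signal after compound pretreatment read as receptor desensitization; 0% = DMSO with beta-PEA at EC80 and 100% = DMSO alone without agonist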
# Ga16 nonsel ant = nonselective Ga16 antagonism, counter-screen. shares compounds with TAAR1 ag. CHO-Ga16 ATP-induced calcium, Fluo-8 fluorescence. inhibition, % at 3 µM. hit rate 39% among 2,400;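 active = inhibition above the plate's mean compound inhibition plus 3 SD, computed per plate, cut at about 22% in these data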;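 also: 0% = EC80 ATP with DMSO and 100% = DMSO wells without ATP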
# Numbers without * were called inactive; · = no result shown. Only some compounds are listed: those with a hit (about 3.4% of all), similar ones and a draw of the others.
SMILES,GPR7 antag,LANA-H2A inh,TAAR1 antag,TAAR1 ag,TRPML3 ag,zfTRPN1 agonist,TAAR1 nonsel count,TAAR1 ant conf,Ga16 ag counter-1,TAAR1 ag count,TAAR1 ag conf,Ga16 ag counter-2,TAAR1 desens,Ga16 nonsel ant
CCCCCCn1c(=O)c(C(=O)Nc2ncccc2C)c(O)c2ccccc21,-7,1,74*,106*,·,·,·,·,·,·,55*,30*,48,35*
CNC(C)Cc1ccccc1 (stereo not given),·,·,66*,63*,·,·,·,·,·,·,94*,19*,83*,9
O=P(Nc1cccnc1)(Oc1ccccc1Cl)Oc1ccccc1Cl,-13,6,70*,10,0,0,32*,47,7,9,·,·,·,·
Cc1cc(C(=O)OCC(=O)Nc2ccc(F)cc2)c(C)n1C1CC1,·,3,-1,6,·,·,·,·,·,·,·,·,·,·
O=S(=O)(c1cc(Cl)cc(Cl)c1)N1Cc2cc(-c3cccc(F)c3)ccc2-n2nncc2C1,·,·,-13,3,·,·,·,·,·,·,·,·,·,·
O=c1[nH]c2ccccc2n1C1CCN(C(CCc2ccccc2)c2nnnn2Cc2ccccc2)CC1 (stereo not given),·,·,55*,16,·,·,17,42,7,13,·,·,·,·
CN1CC(C(=O)c2ccc(Cl)cc2)C(c2ccccc2F)C1 (stereo not given),3,6,-8,45*,1,0,·,·,·,·,74*,5,34,13
COc1ccc(CCNCc2ccccc2)cc1,7,2,-8,6,·,·,·,·,·,·,·,·,·,·
CSCCC(c1nnnn1Cc1ccccc1)N1CCC(n2c(=O)[nH]c3ccccc32)CC1 (stereo not given),·,·,70*,17,·,·,22*,52*,11,29,·,·,·,·
CN1CC(C(=O)c2ccccc2)C(c2ccccc2)C1 (stereo not given),-5,5,-31,55*,·,·,·,·,·,·,76*,3,28,7
CN1Cc2cnnn2-c2ccccc2C1c1ccccc1 (stereo not given),·,·,20,1,·,·,·,·,·,·,·,·,·,·
COc1ccc(C(c2nnnn2C2CCCC2)N2CCC3(CC2)C(=O)NCN3c2ccccc2)cc1 (stereo not given),·,·,-28,4,·,·,·,·,·,·,·,·,·,·
CC1(CCCc2ccc(N(CCCl)CCCl)cc2)NC(=O)NC1=O (stereo not given),·,·,5,0,·,·,·,·,·,·,·,·,·,·
COc1cc(/C=C/[N+](=O)[O-])ccc1OC(=O)c1cccnc1,-4,1,24,56*,·,·,·,·,·,·,87*,62*,67*,60*
NC(Cc1ccc(Cl)cc1)c1csc(Nc2ncccn2)n1 (stereo not given),·,·,-21,32,·,·,·,·,·,·,·,·,·,·
COC(=O)c1ccc(NC(=O)CSc2nc3ccc(N4C(=O)C5C6C=CC(C6)C5C4=O)cc3s2)cc1 (stereo not given),20,-7,88*,32,5,10,41*,65*,17*,16,·,·,·,·
